The inhibition is the percentage by which the read-out fell short of the control. In general, IC50 refers to the concentration that inhibits the measured activity by half.

Our source for the inhibition, Activity and IC50 values is ChEMBL document CHEMBL1156197, “Design, synthesis and evaluation of novel 2-thiophen-5-yl-3H-quinazolin-4-one analogues as inhibitors of transcription factors NF-kappaB and AP-1 mediated transcriptional activation: Their possible utilization as anti-inflammatory and anti-cancer agents” (Bioorg Med Chem, 2010).

Series [1] relates to HEK293. As to the kind of experiment: Inhibition of NF-kappaB expressed in HEK293 cells assessed as inhibition of TNF-alpha-stimulated transcriptional activation at 10 uM treated 24 hrs before TNFalpha challenge measured after 20 to 24 hrs by luciferase reporter gene assay. The series is classed as cell-based. A digest of the protocol: (§1)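 Compounds in 0.1% DMSO (10 µM–1 nM) were added to replicate wells for 24 h. Cells were then stimulated with TNF-α for 20–24 h and read with Bright-Glo luciferase. Mean RLU was normalized to the maximal control; IC50 came from a six-point dose response.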
A general note: In a reporter assay the amount or activity of a reporter protein is the signal.

The target in series [2] is Transcription factor Jun (Homo sapiens) (UniProt P05412). As to the kind of experiment: Inhibition of AP-1 expressed in HEK293 cells assessed as PMA-stimulated transcriptional activation at 10 uM treated 24 hrs before PMA challenge measured after 20 to 24 hrs by luciferase reporter gene assay. The series is classed as cell-based. A digest of the protocol: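 HEK-293 cells stably carrying a minimal-promoter luciferase construct with tandem AP-1 elements (TGACTAA) were plated at 5 × 10⁴ cells/well and held 24 h at 37 °C in 5% CO₂. Compounds in 0.1% DMSO (10 µM–1 nM) were added to replicate wells for 24 h. Cells were then stimulated with PMA for 20–24 h and read with Bright-Glo luminescence. Mean RLU was normalized to the maximal control; IC50 came from a six-point dose response.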

Series [3] deals with HEK293. As to the kind of experiment: Cytotoxicity against TNF-alpha-stimulated HEK293 cells at 10 uM treated 24 hrs before TNFalpha challenge measured after 20 to 24 hrs. The series is classed as cell-based. The following applies: human, hek293, 10 µM.
Series [4] can be described thus: Inhibition of NF-kappaB expressed in HEK293 cells assessed as inhibition of TNF-alpha-stimulated transcriptional activation treated 24 hrs before TNFalpha challenge measured after 20 to 24 hrs by luciferase reporter gene assay. The series is classed as cell-based. Summed up: as §1
Series [5] relates to Rattus norvegicus. As to the kind of experiment: Antiinflammatory activity against carrageenan-induced paw edema in Sprague-Dawley rat assessed as reduction in paw volume at 50 mg/kg, po dosed 1 hr before carrageenan challenge measured after 3 hrs by plethysmometry. It counts as functional. Details: scale not given: the % may be the effect or the level left.

Transcription factor Jun (Homo sapiens), sequence (P05412 whole entry): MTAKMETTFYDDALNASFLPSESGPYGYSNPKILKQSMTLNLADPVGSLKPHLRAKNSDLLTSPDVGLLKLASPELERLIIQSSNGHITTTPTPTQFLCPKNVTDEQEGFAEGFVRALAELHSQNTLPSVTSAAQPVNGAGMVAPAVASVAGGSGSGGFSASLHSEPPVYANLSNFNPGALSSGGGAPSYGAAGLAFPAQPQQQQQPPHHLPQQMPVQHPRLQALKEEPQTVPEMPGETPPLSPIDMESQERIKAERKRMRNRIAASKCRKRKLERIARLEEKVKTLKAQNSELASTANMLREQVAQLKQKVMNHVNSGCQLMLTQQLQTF

Consider `CSc1ccc(-c2cc(-c3nc4ccccc4c(=O)n3-c3ccccc3C)sc2N2CCOCC2)cc1`, for which the results for the inhibition in series [1] and in series [2] were 15% and 13%, respectively. Moreover, the Activity entry in series [3] is “Non-toxic”.

For `COc1ccc(-n2c(-c3cc(-c4ccc(S(C)(=O)=O)cc4)c(N4CCOCC4)s3)nc3ccccc3c2=O)cc1`, the inhibition in series [1] worked out at 60%; in series [2] it was 10%. Moreover, the IC50 in series [4] was determined as 26 µM. Moreover, the Activity in series [5] is 53%; in series [3], “Non-toxic”.

On to `Cc1ccc(-n2c(-c3cc(-c4ccccc4)c(N4CCOCC4)s3)nc3ccccc3c2=O)cc1`, for which the inhibition in series [1] was 0%; in series [2], 17%. In series [3], the Activity entry is “Non-toxic”.

`Cc1ccc(-n2c(-c3cc(-c4ccncc4)c(N4CCOCC4)s3)nc3ccccc3c2=O)cc1`: the inhibition in series [1] was 26%; in series [2], 29%. In addition, the Activity result in series [3] is on record as “Non-toxic”.

Turning to `Cc1ccccc1-n1c(-c2cc(-c3ccccc3)c(N3CCOCC3)s2)nc2ccccc2c1=O`, the inhibition in series [1] worked out at 23%; in series [2], 27%. In addition, in series [3], the Activity result is recorded as “Non-toxic”.

For the compound `CS(=O)(=O)c1ccc(-c2cc(-c3nc4ccccc4c(=O)n3-c3ccc(Cl)cc3)sc2N2CCOCC2)cc1`, the results for the inhibition in series [1] and in series [2] were 0% and 7%, respectively. Also, the Activity result in series [3] is “Non-toxic”.

Regarding `CC(=O)Nc1ccc(-c2cc(-c3nc4ccccc4c(=O)n3-c3ccc(C)cc3)sc2N2CCOCC2)cc1`, the inhibition in series [1] worked out at 4%; in series [2], 35%. In addition, the Activity entry in series [3] was “Non-toxic”.

On to `O=c1c2ccccc2nc(-c2cc(-c3ccc(Cl)cc3)c(N3CCOCC3)s2)n1-c1ccccc1`, for which the inhibition in series [1] and in series [2] was 0% throughout. Besides, the Activity entry in series [3] is “Non-toxic”.

On to `COc1ccccc1-n1c(-c2cc(-c3ccc(S(C)(=O)=O)cc3)c(N3CCOCC3)s2)nc2ccccc2c1=O`, for which the inhibition stood at 55% in series [1] and 33% in series [2]. The IC50 in series [4] was 9.2 µM. For the same compound, the Activity in series [5] is on record as 63%; in series [3] it was “Non-toxic”.

For the compound `COc1ccccc1-n1c(-c2cc(-c3ccccc3)c(N3CCOCC3)s2)nc2ccccc2c1=O`, the inhibition in series [1] and in series [2] was 0% throughout. The Activity result in series [3] is “Non-toxic”.

Regarding `Cc1ccc(-n2c(-c3cc(-c4ccc(Cl)cc4)c(N4CCOCC4)s3)nc3ccccc3c2=O)cc1`, the inhibition in series [1] worked out at 15%; in series [2], 27%. The Activity entry in series [3] is “Non-toxic”.

Consider `COc1ccccc1-n1c(-c2cc(-c3ccncc3)c(N3CCOCC3)s2)nc2ccccc2c1=O`, for which the inhibition came out at 55% in series [1] and 33% in series [2]. For the same compound, the IC50 in series [4] came to 12.2 µM. The Activity in series [5] is 42%; in series [3] it was “Non-toxic”.

Turning to `Cc1cccc(-n2c(-c3cc(-c4ccc(S(C)(=O)=O)cc4)c(N4CCOCC4)s3)nc3ccccc3c2=O)c1`, the inhibition in series [1] was 20%; in series [2], 48%. The Activity entry in series [3] was “Non-toxic”.

`CC(=O)Nc1ccc(-c2cc(-c3nc4ccccc4c(=O)n3-c3ccc(Cl)cc3)sc2N2CCOCC2)cc1`: the figures for the inhibition in series [1] and in series [2] were 0% and 17%, respectively. Also, the Activity result in series [3] is given as “Non-toxic”.

Regarding `Cc1ccccc1-n1c(-c2cc(-c3ccncc3)c(N3CCOCC3)s2)nc2ccccc2c1=O`, the inhibition in series [1] amounted to 53%; in series [2], 0%. Besides, in series [4], the concentration for half-maximal inhibition (IC50) came out at 7.1 µM. Also, the Activity is recorded as 51% in series [5] and “Non-toxic” in series [3].

As for `COc1cccc(-n2c(-c3cc(-c4ccc(S(C)(=O)=O)cc4)c(N4CCOCC4)s3)nc3ccccc3c2=O)c1`, the inhibition in series [1] was determined as 20%; in series [2] it was 0%. The Activity entry in series [3] was “Non-toxic”.

For the compound `Cc1ccccc1-n1c(-c2cc(-c3ccc(Cl)cc3)c(N3CCOCC3)s2)nc2ccccc2c1=O`, the figures for the inhibition in series [1] and in series [2] were 1% and 32%, respectively. Moreover, the Activity result in series [3] is listed as “Non-toxic”.

`O=c1c2ccccc2nc(-c2cc(-c3ccncc3)c(N3CCOCC3)s2)n1-c1ccc(Cl)cc1`: the inhibition in series [1] is 68%; in series [2], 32%. For the same compound, in series [4], the IC50 stood at 11.4 µM. Also, the Activity in series [5] was 52%; in series [3] it was “Non-toxic”.

Take `CSc1ccc(-c2cc(-c3nc4ccccc4c(=O)n3-c3ccccc3)sc2N2CCOCC2)cc1`: the inhibition in series [1] and in series [2] was 0% each time. Besides, the Activity entry in series [3] is recorded as “Non-toxic”.

`CC(=O)c1ccc(-n2c(-c3cc(-c4ccc(S(C)(=O)=O)cc4)c(N4CCOCC4)s3)nc3ccccc3c2=O)cc1`: the inhibition in series [1] worked out at 46%; in series [2], 31%. The Activity entry in series [3] is on record as “Non-toxic”.

Turning to `CC(=O)c1ccc(-n2c(-c3cc(-c4ccccc4)c(N4CCOCC4)s3)nc3ccccc3c2=O)cc1`, the inhibition in series [1] was 0%; in series [2], 25%. For the same compound, the Activity result in series [3] is listed as “Non-toxic”.

Regarding `O=c1c2ccccc2nc(-c2cc(-c3ccccc3)c(N3CCOCC3)s2)n1-c1ccccc1`, the inhibition in series [1] came to 0%; in series [2], 11%. Besides, the Activity entry in series [3] is “Non-toxic”.

On to `CC(=O)Nc1ccc(-c2cc(-c3nc4ccccc4c(=O)n3-c3cccc(C)c3)sc2N2CCOCC2)cc1`, for which the inhibition in series [1] worked out at 35%; in series [2], 13%. Besides, in series [3], the Activity result was “Non-toxic”.

For the compound `O=c1c2ccccc2nc(-c2cc(-c3ccccc3)c(N3CCOCC3)s2)n1-c1ccc(Cl)cc1`, the inhibition in series [1] is 0%; in series [2], 23%. Also, in series [3], the Activity entry was “Non-toxic”.

Take `CSc1ccc(-c2cc(-c3nc4ccccc4c(=O)n3-c3ccc(C)cc3)sc2N2CCOCC2)cc1`: the inhibition in series [1] was 22%; in series [2] it was 16%. In series [3], the Activity entry was “Non-toxic”.

Consider `CSc1ccc(-c2cc(-c3nc4ccccc4c(=O)n3-c3cccc(C)c3)sc2N2CCOCC2)cc1`, for which the inhibition worked out at 11% in series [1] and 14% in series [2]. The Activity result in series [3] is recorded as “Non-toxic”.

Turning to `O=c1c2ccccc2nc(-c2cc(-c3ccc(Cl)cc3)c(N3CCOCC3)s2)n1-c1ccc(Cl)cc1`, the inhibition in series [1] was determined as 0%; in series [2], 14%. Also, the Activity entry in series [3] is listed as “Non-toxic”.

As for `O=c1c2ccccc2nc(-c2cc(-c3ccncc3)c(N3CCOCC3)s2)n1-c1ccccc1Cl`, the inhibition amounted to 80% in series [1] and 35% in series [2]. Moreover, the IC50 in series [4] is 10.3 µM. The Activity in series [5] is listed as 43%; in series [3], “Non-toxic”.

Take `CS(=O)(=O)c1ccc(-c2cc(-c3nc4ccccc4c(=O)n3-c3ccccc3)sc2N2CCOCC2)cc1`: the inhibition in series [1] stood at 9%; in series [2] it was 28%. Further, in series [3], the Activity result is listed as “Non-toxic”.

On to `Cc1cccc(-n2c(-c3cc(-c4ccc(Cl)cc4)c(N4CCOCC4)s3)nc3ccccc3c2=O)c1`, for which the inhibition in series [1] worked out at 28%; in series [2], 10%. Also, the Activity result in series [3] is reported as “Non-toxic”.

Take `Cc1ccccc1-n1c(-c2cc(-c3ccc(S(C)(=O)=O)cc3)c(N3CCOCC3)s2)nc2ccccc2c1=O`: the values for the inhibition in series [1] and in series [2] were 51% and 52%, respectively. Besides, the Activity entry in series [3] is listed as “Non-toxic”.

With `CC(=O)c1ccc(-n2c(-c3cc(-c4ccc(Cl)cc4)c(N4CCOCC4)s3)nc3ccccc3c2=O)cc1`, the inhibition was found to be 0% in series [1] and 7% in series [2]. Further, the Activity entry in series [3] is recorded as “Non-toxic”.

For the compound `CC(=O)Nc1ccc(-c2cc(-c3nc4ccccc4c(=O)n3-c3ccccc3)sc2N2CCOCC2)cc1`, the inhibition in series [1] came to 7%; in series [2], 26%. Further, the Activity entry in series [3] is on record as “Non-toxic”.

On to `Cc1ccc(-n2c(-c3cc(-c4ccc(S(C)(=O)=O)cc4)c(N4CCOCC4)s3)nc3ccccc3c2=O)cc1`, for which the inhibition in series [1] amounted to 55%; in series [2] it was 51%. The Activity result in series [3] is given as “Non-toxic”.

As to `O=c1c2ccccc2nc(-c2cc(-c3ccncc3)c(N3CCOCC3)s2)n1-c1ccccc1`, the inhibition in series [1] stood at 30%; in series [2], 38%. In addition, the Activity result in series [3] is reported as “Non-toxic”.

Regarding `Cc1cccc(-n2c(-c3cc(-c4ccncc4)c(N4CCOCC4)s3)nc3ccccc3c2=O)c1`, the values for the inhibition in series [1] and in series [2] were 42% and 35%, respectively. The Activity entry in series [3] is recorded as “Non-toxic”.
